The term Ki denotes a measure of affinity in units of concentration, obtained from inhibition or displacement. A low value points to higher affinity.

This passage reports Ki and permeability results from ChEMBL document CHEMBL1938251, “Synthesis and evaluation of potent and selective human V1a receptor antagonists as potential ligands for PET or SPECT imaging” (Bioorg Med Chem, 2012).

A value given as a limit tells only on which side of the number the result lay.

The target of one series is Vasopressin V1a receptor (Homo sapiens, UniProt P37288). The experiment in a line: Displacement of [3H]arginine-vasopressin from human Vasopressin V1a receptor after 30 mins by liquid scintillation counter. In general terms: In a radioligand displacement assay an active substance lowers the binding of a labelled ligand.
The target in another series is T1, Vasopressin V1b receptor (Homo sapiens, UniProt P47901).
T1 sequence (P47901 whole entry): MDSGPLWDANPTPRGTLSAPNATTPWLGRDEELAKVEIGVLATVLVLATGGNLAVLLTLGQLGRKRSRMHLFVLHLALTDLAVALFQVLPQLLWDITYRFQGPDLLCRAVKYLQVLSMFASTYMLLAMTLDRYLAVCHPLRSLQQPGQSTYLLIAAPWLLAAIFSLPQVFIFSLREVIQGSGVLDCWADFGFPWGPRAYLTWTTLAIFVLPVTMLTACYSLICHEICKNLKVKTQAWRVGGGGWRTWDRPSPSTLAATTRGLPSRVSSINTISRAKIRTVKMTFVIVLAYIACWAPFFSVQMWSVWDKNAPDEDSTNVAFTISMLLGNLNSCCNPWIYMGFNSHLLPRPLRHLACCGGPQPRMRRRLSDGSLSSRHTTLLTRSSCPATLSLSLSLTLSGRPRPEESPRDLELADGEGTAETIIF
As to the kind of experiment: Binding affinity to human V1b receptor.

A further series addresses Vasopressin V2 receptor (Homo sapiens, UniProt P30518). As to the kind of experiment: Binding affinity to human vasopressin V2 receptor.
Series [1] in a line: Permeability of the compound at 25 ug/ml after 18 hrs by PAMPA-BBB assay.
Series [2] can be described thus: Permeability of the compound at 5 mg/ml after 18 hrs by PAMPA-BBB assay. The format is ADME. Particulars: in the assay text read “25 ug/ml” for “5 mg/ml”. The method, boiled down: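 PAMPA-BBB: DMSO stocks (5 mg/mL) diluted 200-fold into universal buffer pH 7.4, giving 25 μg/mL in the donor wells. The filter membrane was coated with porcine brain lipid in dodecane (20 mg/mL), with buffer pH 7.4 as acceptor. Plates stood undisturbed at room temperature for 18 h. Verapamil and theophylline served as high- and low-permeability standards. Pe was calculated by the Faller equation.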
(PAMPA measures passive passage across an artificial lipid membrane.)

Vasopressin V2 receptor, sequence (P30518 whole entry): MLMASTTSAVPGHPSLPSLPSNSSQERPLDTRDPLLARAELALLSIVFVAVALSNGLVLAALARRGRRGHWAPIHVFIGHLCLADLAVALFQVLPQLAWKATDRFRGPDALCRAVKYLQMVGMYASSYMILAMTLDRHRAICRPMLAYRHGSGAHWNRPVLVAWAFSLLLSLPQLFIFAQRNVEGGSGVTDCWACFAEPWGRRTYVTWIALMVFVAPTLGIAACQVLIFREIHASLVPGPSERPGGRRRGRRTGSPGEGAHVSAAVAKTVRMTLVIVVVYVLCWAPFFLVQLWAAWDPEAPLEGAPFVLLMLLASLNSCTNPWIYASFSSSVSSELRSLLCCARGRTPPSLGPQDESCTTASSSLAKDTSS
Vasopressin V1a receptor, sequence (P37288 whole entry): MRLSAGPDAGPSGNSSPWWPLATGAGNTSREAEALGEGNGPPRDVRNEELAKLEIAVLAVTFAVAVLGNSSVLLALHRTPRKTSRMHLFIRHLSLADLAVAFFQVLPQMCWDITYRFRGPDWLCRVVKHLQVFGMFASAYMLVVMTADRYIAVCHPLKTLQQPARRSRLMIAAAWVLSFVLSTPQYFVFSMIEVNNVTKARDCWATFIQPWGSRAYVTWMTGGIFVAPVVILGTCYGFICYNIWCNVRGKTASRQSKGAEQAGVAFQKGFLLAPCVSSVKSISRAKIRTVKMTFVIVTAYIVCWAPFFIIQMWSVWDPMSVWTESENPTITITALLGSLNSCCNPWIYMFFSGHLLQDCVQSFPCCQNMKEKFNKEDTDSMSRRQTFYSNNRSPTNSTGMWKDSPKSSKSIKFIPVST

Regarding `C[C@@H](NC(=O)[C@@H](CC(=O)N1CCC(N2CCCCC2)CC1)N1C(=O)[C@@H](N2C(=O)OC[C@@H]2c2ccccc2)[C@H]1/C=C/c1cccc(F)c1)c1ccccc1`, the Ki at Vasopressin V1a receptor was 0.61 nM; at Vasopressin V1b receptor it was 1150 nM; at Vasopressin V2 receptor, > 10000 nM. Besides, the permeability in series [1] was determined as 5.3 ×10⁻⁶ cm/s.

As for `C[C@@H](NC(=O)[C@@H](CC(=O)N1CCC(N2CCCCC2)CC1)N1C(=O)[C@@H](N2C(=O)OC[C@@H]2c2ccccc2)[C@H]1/C=C/c1cccc(I)c1)c1ccccc1`, the Ki on Vasopressin V1b receptor and on Vasopressin V2 receptor was > 1000 nM each time. For the same compound, in series [2], the permeability came out at 2.2 ×10⁻⁶ cm/s.

With `Cc1cccc(/C=C/[C@@H]2[C@H](N3C(=O)OC[C@@H]3c3ccccc3)C(=O)N2[C@H](CC(=O)N2CCC(N3CCCCC3)CC2)C(=O)N[C@H](C)c2ccccc2)c1`, the Ki at Vasopressin V1a receptor is 0.63 nM; at Vasopressin V1b receptor, 1300 nM; at Vasopressin V2 receptor, > 10000 nM. Also, the permeability in series [1] stood at 4.5 ×10⁻⁶ cm/s.
